From ChEMBL document CHEMBL3352024, “A new series of HAPs as anti-HBV agents targeting at capsid assembly” (Bioorg Med Chem Lett, 2014) come the findings set out here.

SMILES strings stand for the structures. The source made the active and inactive calls. The calls are words filed in the database; no cut-off is given here.

Data set [1] relates to Hepatitis B virus. Description: Antiviral activity against hepatitis B virus infected in human HepG2.2.15 cells assessed as inhibition of viral replication. Conditions: hepg2 2.2.15. It counts as functional, organism-based.
A short description of data set [2]: Cytotoxicity against human HepG2.2.15 cells after 48 hrs. It counts as cell-based. The following applies: hepg2 2.2.15, 48 h. The method, boiled down:
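HepG2.2.15 cells exposed to compounds for 48 h; cell viability then determined as the cytotoxicity read-out.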

The test system of data set [3] is hepatitis B virus. Description: (§1) Selectivity index, ratio of TC50 for human HepG2.2.15 cells to IC50 for hepatitis B virus infected in human HepG2.2.15 cells. It counts as toxicity, cell-based. The following applies: HepG2.2.15 cells, read-out: Selectivity Index.
Data set [4] in a line: as §1. Format: toxicity, cell-based.
Data set [5] relates to Hepatitis B virus. The experiment in a line: Inhibition of hepatitis B virus capsid cp149 assembly assessed as reduction in dimer formation at capsid-compound ratio of 1:2 to 1:4 after 24 hrs by HPLC analysis.
For data set [6], the target named is Core antigen (Hepatitis B virus) (UniProt Q03732). Description: Inhibition of hepatitis B virus capsid assembly after 24 hrs by HPLC analysis. The method, boiled down:
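Cp149 capsid protein is mixed with compound in 2× assembly buffer and incubated 24 h. Reactions are analysed by size-exclusion chromatography on an HPLC with autoinjection, on a column equilibrated in 100 mM HEPES pH 7.5, 300 mM NaCl at 0.6 ml/min. Recovered protein is assigned to void (8.5 min), capsid (9.5 min) and dimer (12.5 min) peaks.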

Core antigen (Hepatitis B virus), sequence (Q03732 as listed by the source): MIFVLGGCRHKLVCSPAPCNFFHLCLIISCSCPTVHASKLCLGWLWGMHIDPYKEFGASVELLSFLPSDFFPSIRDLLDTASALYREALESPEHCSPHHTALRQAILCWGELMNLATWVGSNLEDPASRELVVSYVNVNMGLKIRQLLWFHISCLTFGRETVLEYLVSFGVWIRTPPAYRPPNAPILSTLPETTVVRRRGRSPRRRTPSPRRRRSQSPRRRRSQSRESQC

Turning to `CCOC(=O)C1=C(CN2CCNC(=O)C2)NC(c2c(F)cc(F)cc2F)=NC1c1ccc(F)cc1Cl` (stereo not drawn), in data set [1], the IC50 was found to be 5.74 µmol. Moreover, in data set [2], the TC0 worked out at 4.7 µmol and the TC50 is 32.85 µmol. Moreover, the selectivity ratio in data set [3] was determined as 5.72.
For `CCOC(=O)C1=C(CN2CCN(C)CC2)NC(c2c(F)cc(F)cc2F)=NC1c1ccc(F)cc1Cl` (stereo not drawn), in that order: 7.55 µmol, 14.1 µmol, 98.74 µmol and 13.1.
For `CCOC(=O)C1=C(CN2CCN(CC)CC2)NC(c2c(F)cc(F)cc2F)=NC1c1ccc(F)cc1Cl` (stereo not drawn), in that order: 6.71 µmol, 13.78 µmol, 41.3 µmol and 6.16.
Consider `CCOC(=O)C1=C(CN2CCOCC2)NC(c2c(F)cc(F)cc2F)=NC1c1ccc(F)cc1Cl.Cl` (stereo not drawn), for which the IC50 in data set [1] came to 2.35 µmol. In data set [2], this compound had a TC0 of 4.51 µmol and a TC50 of 31.48 µmol. Further, in data set [4], the “Selectivity Index” value worked out at 13.37.
As to `CCOC(=O)C1=C(CN2CCOCC2)NC(c2c(F)cc(F)cc2F)=NC1c1ccc(F)cc1Cl` (stereo not drawn) [listing 1 of 2 here], the inhibition result in data set [5] and in data set [6] was “Active” in each case.
With `CCOC(=O)C1=C(CN2CCCCC2)NC(c2c(F)cc(F)cc2F)=NC1c1ccc(F)cc1Cl` (stereo not drawn), the IC50 in data set [1] turned out to be 10.24 µmol. In data set [2], this compound had a TC0 of 14.56 µmol and a TC50 of 25.21 µmol. In data set [3], the selectivity ratio was determined as 2.46.
In data set [2], `CCOC(=O)C1=C(CN2CCCC2)NC(c2c(F)cc(F)cc2F)=NC1c1ccc(F)cc1Cl` (stereo not drawn) returned a TC0 of 14.96 µmol and a TC50 of 77.29 µmol.
Consider `Nc1ccn([C@@H]2CS[C@H](CO)O2)c(=O)n1` [LAMIVUDINE], for which the IC50 in data set [1] was 14.17 µmol. In data set [2], the TC0 came out at 0.82 µmol and the TC50 was determined as 5.75 µmol.
On the same counts, the results for `CCOC(=O)C1=C(CN2CCC(C)CC2)NC(c2c(F)cc(F)cc2F)=NC1c1ccc(F)cc1Cl` (stereo not drawn) are 9.56 µmol, 4.65 µmol and 32.98 µmol.
Turning to `CCOC(=O)C1=C(CN2CCOCC2)NC(c2c(F)cc(F)cc2F)=NC1c1ccc(F)cc1Cl` (stereo not drawn) [listing 2 of 2 here], the IC50 in data set [1] is 10.57 µmol. In data set [2], this compound returned a TC0 of 4.83 µmol and a TC50 of 33.75 µmol. Also, the “Selectivity Index” value in data set [4] is on record as 3.19.
Take `CCOC(=O)C1=C(CN(CCO)CCO)NC(c2c(F)cc(F)cc2F)=NC1c1ccc(F)cc1Cl` (stereo not drawn): the IC50 in data set [1] amounted to 6.66 µmol. Besides, in data set [2], the TC0 was 13.98 µmol and the TC50 amounted to 54.02 µmol. Further, the selectivity ratio in data set [3] was found to be 8.11.
In the case of `CCOC(=O)C1=C(CN2CCN(C(=O)OCC)CC2)NC(c2c(F)cc(F)cc2F)=NC1c1ccc(F)cc1Cl` (stereo not drawn), in data set [2], the TC0 was found to be 4.22 µmol and the TC50 is 29.6 µmol.
For `CCCN1CCN(CC2=C(C(=O)OCC)C(c3ccc(F)cc3Cl)N=C(c3c(F)cc(F)cc3F)N2)CC1` (stereo not drawn), in that order: 4.45 µmol and 31.25 µmol.
Turning to `CCOC(=O)C1=C(CN2CCOCC2)NC(c2c(F)cc(F)cc2N2CCOCC2)=NC1c1ccc(F)cc1Cl` (stereo not drawn), the IC50 in data set [1] came out at 4.35 µmol. In data set [2], this compound gave a TC0 of 12.81 µmol and a TC50 of 55.25 µmol. The selectivity ratio in data set [3] was 12.7.
Take `CCOC(=O)C1=C(CN2CCSCC2)NC(c2c(F)cc(F)cc2F)=NC1c1ccc(F)cc1Cl` (stereo not drawn): in data set [2], the TC0 was determined as 4.68 µmol and the TC50 amounted to 32.73 µmol.
